From ChEMBL document CHEMBL1144245, “Discovery of 4-aryl-2-oxo-2H-chromenes as a new series of apoptosis inducers using a cell- and caspase-based high-throughput screening assay” (Bioorg Med Chem Lett, 2008)

How the values were obtained:
SNU-398 [1] = experiment: Induction of apoptosis in human SNU398 cells assessed as caspase 3 activation by HTS assay; format: functional, cell-based
T47D [2] = experiment: Growth inhibition of human T47D cells; format: functional
Outline: (§1)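 Growth inhibition assay in T47D, HCT116 and SNU398 cells, run in 96-well format. GI50 reported as mean ± SEM of three or more experiments.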

T47D [3] = experiment: Induction of apoptosis in human T47D cells assessed as caspase 3 activation by HTS assay; format: functional, cell-based
[4] = Growth inhibition of human HCT 116 cells; format: functional; outline: as §1
SNU-398 [5] = experiment: Growth inhibition of human SNU398 cells; format: functional; outline: as §1
HCT-116 = experiment: Induction of apoptosis in human HCT 116 cells assessed as caspase 3 activation by HTS assay; format: functional, cell-based

Structure (SMILES) | EC50 (SNU-398 [1]) [µM] | GI50 (T47D [2]) [µM] | EC50 (T47D [3]) [µM] | GI50 [4] [µM] | GI50 (SNU-398 [5]) [µM] | EC50 (HCT-116) [µM]
COc1cc(-c2c(C#N)c(=O)oc3cc(N)ccc23)cc(Br)c1OC | 0.49 | 0.63 | 0.82 | 0.63 | 0.44 | 0.99
Cn1ccc2c3oc(=O)c(C#N)c(-c4cccc(Br)c4)c3ccc21 | 0.0096 | – | 0.024 | – | – | 0.014
COc1cccc(-c2c(C#N)c(=O)oc3c2ccc2c3ccn2C)c1 | 0.017 | – | 0.043 | – | – | 0.02
COc1cc(-c2c(C#N)c(=O)oc3c2ccc2c3ccn2C)cc(Br)c1OC | 0.006 | 0.0007 | 0.013 | 0.0009 | 0.0003 | 0.01
COc1cccc(-c2c(C#N)c(=O)oc3cc(OC)ccc23)c1 | 0.029 | – | 0.053 | – | – | 0.059
COc1cc(-c2c(C#N)c(=O)oc3cc(N(C)C)ccc23)cc(Br)c1OC | 0.26 | 0.62 | 0.28 | 0.46 | 0.15 | 0.4
COc1cc(OC)cc(-c2c(C#N)c(=O)oc3c2ccc2c3ccn2C)c1 | 0.013 | – | 0.024 | – | – | 0.02
Cn1ccc2c3oc(=O)c(C#N)c(-c4cccc([N+](=O)[O-])c4)c3ccc21 | 0.0095 | – | 0.043 | – | – | 0.013
Cc1cncc(-c2c(C#N)c(=O)oc3c2ccc2c3ccn2C)c1 | 0.014 | – | 0.019 | – | – | 0.016
COc1cc(C2C(C#N)=C(N)Oc3cc(N(C)C)ccc32)cc2c1OCO2 (stereo not given) | – | – | 0.073 | – | – | –
COc1ccc2c(-c3cc(Br)c(OC)c(OC)c3)c(C#N)c(=O)oc2c1 | 0.026 | – | 0.042 | – | – | 0.041
COc1cc(OC)cc(-c2c(C#N)c(=O)oc3cc(OC)ccc23)c1 | 0.015 | – | 0.017 | – | – | 0.018
COc1cc(-c2c(C#N)c(=O)oc3cc(Cl)ccc23)cc(Br)c1OC | 5.5 | – | 6.9 | – | – | 9.4
COc1cc(-c2c(C#N)c(=O)oc3c2ccc2cnccc23)cc(Br)c1OC | 2.5 | – | 3 | – | – | 4.8
COc1cc(-c2c(C#N)c(=O)oc3c2ccc2c3ccn2C)cc2c1OCO2 | 0.017 | 0.025 | 0.027 | 0.026 | 0.0079 | 0.027
